For 15 molecules, IC50, Activity and half-life results are on record in ChEMBL document CHEMBL4261493, “Development of novel β-carboline-based hydroxamate derivatives as HDAC inhibitors with DNA damage and apoptosis inducing abilities” (Medchemcomm, 2017).

The source made the active and inactive calls. No cut-off for these calls is given here. Bounds are passed on as bounds.

A word on the IC50: it is the concentration needed to halve the response being measured. As usually defined, the half-life is the time in which the quantity being followed falls by half.

Data set [1] addresses Histone deacetylase. The experiment in a line: Inhibition of HDAC in human HeLa nuclear extract using Boc-Lys(acetyl)-AMC as substrate measured after 60 mins by fluorescence assay. Type of data set: protein assay.
Data set [2] concerns HCT-116. The experiment in a line: Antiproliferative activity against human HCT116 cells after 48 hrs by MTT assay. Type of data set: functional, cell-based. The conditions noted are these: HCT-116, 48 h. Background: Tetrazolium dyes change colour on reduction, which living cells bring about.
Data set [3] has as its system HepG2. The experiment in a line: Antiproliferative activity against human HepG2 cells after 48 hrs by MTT assay. In kind it is functional, cell-based. The conditions noted are these: HepG2, 48 h.
For data set [4], the system named is LoVo. Kind of data set: Antiproliferative activity against human LoVo cells after 48 hrs by MTT assay. In kind it is functional, cell-based.
In data set [5] the test system is SMMC-7721. The experiment in a line: Antiproliferative activity against human SMMC7721 cells after 48 hrs by MTT assay. Type of data set: functional, cell-based. The following applies: SMMC-7721, 48 h.
The subject of data set [6] is Calf thymus DNA. Kind of data set: Binding affinity to calf thymus DNA assessed as maximum absorption wavelength by UV-Vis spectroscopic titration method. Type of data set: nucleic-acid assay. The following applies: Bos taurus.
Data set [7] relates to HepG2. The experiment in a line: Induction of apoptosis in human HepG2 cells at 5 uM after 48 hrs by Annexin-V FITC/propidium iodide staining based flow cytometry relative to control. In kind it is functional. In a few lines: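 HepG2 cells treated for 48 h with vehicle, compound at 1.0, 2.0 or 4.0 μM, or SAHA at 5.0 μM. Cells stained with FITC-annexin V/PI and analysed by flow cytometry. Percentage of apoptotic cells reported as mean ± SD of three independent experiments; significance tested versus control.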
For orientation: In flow cytometry, cells or beads pass a laser one at a time.

The subject of data set [8] is HepG2. Kind of data set: Induction of apoptosis in human HepG2 cells assessed as increase in cleaved caspase3 expression at 5 uM after 48 hrs by Western blot analysis. Type of data set: functional, cell-based. In a few lines: (§1)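 Sub-confluent HepG2 cells incubated with or without compound (1.0–4.0 μM) or SAHA (5.0 μM) for 48 h. Lysates immunoblotted for Bax, Bcl-2, cleaved caspase-3 and PARP, with β-actin as internal control. Densitometric scanning gave levels relative to β-actin, as mean ± SD of three separate experiments.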
On the technique in general: In western blotting, separated proteins are transferred to a membrane and probed.

Data set [9] concerns HepG2. The experiment in a line: Induction of apoptosis in human HepG2 cells assessed as increase in cleaved PARP expression at 5 uM after 48 hrs by Western blot analysis. In kind it is functional, cell-based. The essentials: as §1
Data set [10] can be described thus: Half life in rat liver microsomes at 5 uM in presence of NADPH by LC-MS analysis.
Data set [11] has as its system Calf thymus DNA. Kind of data set: Binding affinity to calf thymus DNA assessed as decrease in maximum absorption wavelength by UV-Vis spectroscopic titration method. In kind it is nucleic-acid assay. The following applies: Bos taurus.

On to `CCN(Cc1ccc(C(=O)NO)cc1)C(=O)c1cc2c([nH]c3ccccc32)c(-c2ccc(OC)cc2)n1`, for which the IC50 in data set [1] came out at 0.83 µM; in data set [2], 6.07 µM; in data set [3], 8.34 µM; in data set [4], 9.24 µM; in data set [5] it was 10.3 µM.
The like results for `CCCCN(Cc1ccc(C(=O)NO)cc1)C(=O)c1cc2c([nH]c3ccccc32)c(-c2cccc(OC)c2)n1` were, in that order, 0.37 µM, 4.32 µM, 5.16 µM, 7.63 µM and 5.75 µM.
Consider `CCCCN(Cc1ccc(C(=O)NO)cc1)C(=O)c1cc2c([nH]c3ccccc32)c(C)n1`, for which the IC50 in data set [1] is 0.93 µM; in [2], greater than 12.5 µM; in data set [3] it was 11.7 µM; in data set [4], greater than 12.5 µM; in data set [5] it was greater than 12.5 µM.
`CCCN(Cc1ccc(C(=O)NO)cc1)C(=O)c1cc2c([nH]c3ccccc32)c(C)n1`: the IC50 is 0.85 µM in data set [1]; 10.5 µM in data set [2]; 9.83 µM in [3]; greater than 12.5 µM in data set [4]; 11.6 µM in data set [5].
In the case of `CN(Cc1ccc(C(=O)NO)cc1)C(=O)c1cc2c(cn1)[nH]c1ccccc12`, the half-inhibitory concentration (IC50) in [1] is 5.63 µM; in [2], greater than 12.5 µM; in data set [3], greater than 12.5 µM; in data set [5], greater than 12.5 µM.
Regarding `CCN(Cc1ccc(C(=O)NO)cc1)C(=O)c1cc2c(cn1)[nH]c1ccccc12`, the IC50 in data set [1] was 4.78 µM; in data set [2], greater than 12.5 µM; in [3], greater than 12.5 µM; in [5], greater than 12.5 µM.
For the molecule `COc1ccc2c(c1)[nH]c1c(C)nccc12` [HARMINE], in data set [1], the IC50 was greater than 10 µM. Moreover, the Activity in data set [6] turned out to be 320 nm.
With `CCCCN(Cc1ccc(C(=O)NO)cc1)C(=O)c1cc2c([nH]c3ccccc32)c(-c2ccc(OC)cc2)n1`, the concentration for half-maximal inhibition (IC50) in data set [1] stood at 0.34 µM; in data set [2], 3.02 µM; in data set [3] it was 3.37 µM; in data set [4], 4.76 µM; in [5], 5.25 µM.
For `CCCN(Cc1ccc(C(=O)NO)cc1)C(=O)c1cc2c([nH]c3ccccc32)c(-c2cccc(OC)c2)n1`, the IC50 stood at 0.23 µM in data set [1]; 2.96 µM in data set [2]; 3.64 µM in [3]; 5.31 µM in data set [4]; 4.12 µM in data set [5].
The like results for `COc1ccc(-c2nc(C(=O)N(C)Cc3ccc(C(=O)NO)cc3)cc3c2[nH]c2ccccc23)cc1` were, in that order, 0.96 µM, 9.76 µM, 10.5 µM, greater than 12.5 µM and greater than 12.5 µM.
On to `Cc1nc(C(=O)N(C)Cc2ccc(C(=O)NO)cc2)cc2c1[nH]c1ccccc12`, for which the IC50 in [1] was 3.06 µM; in data set [2] it was greater than 12.5 µM; in data set [3], greater than 12.5 µM; in [4], greater than 12.5 µM; in data set [5] it was greater than 12.5 µM.
In the case of `CCCCN(Cc1ccc(C(=O)NO)cc1)C(=O)c1cc2c(cn1)[nH]c1ccccc12`, the IC50 in data set [1] is 2.69 µM; in data set [2], greater than 12.5 µM; in [3], greater than 12.5 µM; in data set [5] it was greater than 12.5 µM.
`CCCN(Cc1ccc(C(=O)NO)cc1)C(=O)c1cc2c(cn1)[nH]c1ccccc12`: the IC50 in data set [1] was 2.82 µM; in data set [2] it was greater than 12.5 µM; in data set [3], greater than 12.5 µM; in data set [5] it was greater than 12.5 µM.
In the case of `O=C(CCCCCCC(=O)Nc1ccccc1)NO` [VORINOSTAT], the Activity in [7] was 34.5%. Further, the result in data set [8] and in data set [9] was Active. Moreover, the half-life at 5 µM in data set [10] is 44 min. Further, the outcome in data set [11] was inactive.
Regarding `CCN(Cc1ccc(C(=O)NO)cc1)C(=O)c1cc2c([nH]c3ccccc32)c(C)n1`, the IC50 in [1] is 1.75 µM; in [2], greater than 12.5 µM; in [3], greater than 12.5 µM; in data set [4], greater than 12.5 µM; in [5], greater than 12.5 µM.
